Laboratory results from ChEMBL document CHEMBL4325919, “3,5-Disubstituted-indole-7-carboxamides as IKKβ Inhibitors: Optimization of Oral Activity via the C3 Substituent” (ACS Med Chem Lett, 2018).
≈ marks a conversion by molar mass, not a printed value. Each block holds one compound with its values, some of them ahead of it.

Experiments:
[1] = molecular target: T1, Inhibitor of nuclear factor kappa-B kinase subunit beta (Homo sapiens, UniProt O14920); test: Inhibition of recombinant human C-terminal GST-tagged IKKbeta (1 to 737 residues) expressed in baculovirus expression system using GST-IkBalpha substrate measured after 30 mins by TR-FRET assay
T1 sequence (O14920 whole entry): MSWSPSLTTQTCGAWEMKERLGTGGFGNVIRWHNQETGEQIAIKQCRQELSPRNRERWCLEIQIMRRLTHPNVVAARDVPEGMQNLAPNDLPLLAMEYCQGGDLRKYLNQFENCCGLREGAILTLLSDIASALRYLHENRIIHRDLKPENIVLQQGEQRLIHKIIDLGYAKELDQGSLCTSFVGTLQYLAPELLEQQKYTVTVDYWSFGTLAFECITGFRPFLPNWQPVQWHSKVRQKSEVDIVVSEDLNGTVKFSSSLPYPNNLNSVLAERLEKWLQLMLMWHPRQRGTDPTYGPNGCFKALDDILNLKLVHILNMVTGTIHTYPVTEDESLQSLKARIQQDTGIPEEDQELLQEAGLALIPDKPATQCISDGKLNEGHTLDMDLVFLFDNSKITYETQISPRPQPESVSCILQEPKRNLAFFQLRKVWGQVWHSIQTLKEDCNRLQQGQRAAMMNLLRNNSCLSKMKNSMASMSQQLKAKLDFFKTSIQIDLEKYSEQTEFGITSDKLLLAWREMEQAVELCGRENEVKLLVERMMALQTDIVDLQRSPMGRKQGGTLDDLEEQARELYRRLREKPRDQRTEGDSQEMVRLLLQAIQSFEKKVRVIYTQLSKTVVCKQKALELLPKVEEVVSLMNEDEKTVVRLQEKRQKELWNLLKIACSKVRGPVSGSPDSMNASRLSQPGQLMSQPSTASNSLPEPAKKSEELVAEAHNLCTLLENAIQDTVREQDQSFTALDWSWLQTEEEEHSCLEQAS
Procedure, shortened: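 IKK pIC50 values are the mean of more than 2 determinations unless noted otherwise. Compounds were tested as racemic mixtures.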

[2] = Half life in Beagle dog at 2.03 mg/kg, po or 1.11 mg/kg, iv; format: ADME, organism-based, Canis lupus familiaris; conditions: in vivo
Procedure, shortened: (§1)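 Male Beagle dogs, n=3. Vehicles were 5% DMSO with 20% Cavitron for i.v. dosing at 1.11 mg/kg and 5% DMSO with 6% Cavitron for oral dosing at 2.03 mg/kg. Derived values were plasma clearance, steady-state volume of distribution, half-life and oral bioavailability.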

Rattus norvegicus [3] = test: Anti-inflammatory activity in LPS-induced Lewis rat inflammation model assessed as inhibition of LPS-induced TNFalpha secretion in blood administered orally 30 mins prior to LPS challenge and measured after 2 hrs by ELISA; format: functional; conditions: po
[4] = Half life in Sprague-Dawley rat at 2 mg/kg, po or 1 mg/kg, iv; format: ADME, organism-based; conditions: in vivo
Procedure, shortened: (§2)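 Male Sprague Dawley rats, n=2 (n=3 for one compound). The i.v. leg used 5% DMSO with 20% Cavitron and the oral leg 5% DMSO with 6% Cavitron. Oral doses were 2 mg/kg, or 2.1 mg/kg where stated. The i.v. dose was 1 mg/kg. Clearance is plasma clearance.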

[5] = Permeability of the compound by PAMPA; format: ADME; conditions: read-out: permeability
[6] = Plasma clearance in Sprague-Dawley rat at 2 mg/kg, po or 1 mg/kg, iv; format: ADME, organism-based; procedure, shortened: as §2
[7] = Oral bioavailability in Beagle dog at 2.03 mg/kg; format: ADME, organism-based, Canis lupus familiaris; conditions: in vivo; procedure, shortened: as §1
[8] = AUC in Sprague-Dawley rat at 2 mg/kg, po; format: ADME, organism-based; conditions: in vivo; procedure, shortened: as §2
[9] = Oral bioavailability in Sprague-Dawley rat at 2 mg/kg; format: ADME, organism-based; conditions: in vivo; procedure, shortened: as §2
[10] = Volume of distribution at steady state in Sprague-Dawley rat at 2 mg/kg, po or 1 mg/kg, iv; format: ADME, organism-based; conditions: in vivo, read-out: Vdss; procedure, shortened: as §2
Canis familiaris = test: Anti-inflammatory activity in inhaled LPS-induced Beagle dog lung neutrophilia model assessed as inhibition of LPS-induced increase in neutrophils in bronchoalveolar lavage administered orally 30 mins prior to LPS instillation and measured after […] by diff quick staining based hemocytometric method; format: functional; conditions: Canis lupus familiaris, po
[11] = Kinetic aqueous solubility of the compound by UV-HPLC analysis; format: physicochemical; conditions: buffer; read-out: Kinetic_solubility
[12] = Plasma clearance in Beagle dog at 2.03 mg/kg, po or 1.11 mg/kg, iv; format: ADME, organism-based, Canis lupus familiaris; procedure, shortened: as §1
[13] = AUC in Beagle dog at 2.03 mg/kg, po; format: ADME, organism-based, Canis lupus familiaris; conditions: in vivo; procedure, shortened: as §1
[14] = Volume of distribution at steady state in Beagle dog at 2.03 mg/kg, po or 1.11 mg/kg, iv; format: ADME, organism-based, Canis lupus familiaris; conditions: in vivo, read-out: Vdss; procedure, shortened: as §1
[15] = molecular target: T1, Inhibitor of nuclear factor kappa-B kinase subunit beta; test: Inhibition of IKKbeta in human CD14-positive monocytes assessed as reduction in LPS-stimulated TNFalpha secretion preincubated for 30 mins followed by LPS stimulation and measured after 24 hrs by Alpha screen assay; format: cell-based
[16] = Kinetic aqueous solubility of the compound by chemiluminescent nitrogen detection assay; format: physicochemical; conditions: buffer; read-out: Kinetic_solubility
Rattus norvegicus [17] = test: Antiinflammatory activity in LPS-induced rat neutrophilia model assessed as inhibition of LPS-induced increase in neutrophils in bronchoalveolar lavage at 100 umol/kg, po administered 30 mins prior to 20 mins nebulized LPS challenge and measured after 4 hrs by diff quick staining based hemocytometric method relative to control; format: functional

- IC50 [1]: 0.0398 µM
SMILES: NC(=O)c1cc(-c2ccccc2)cc2c([C@H]3C[C@H]4CC[C@@H](C3)S4(=O)=O)c[nH]c12

- IC50 [1]: 0.0794 µM
SMILES: NC(=O)c1cc(-c2ccccc2)cc2c(C3CCC(=O)C3)c[nH]c12 (stereo not drawn)

- half-life [2]: 0.949 h
- half-life [4]: 1.58 h
- Papp [5]: 277 nm/s
- clearance [6]: 2.1 L/h/kg
- bioavailability [7]: 52.6%
- AUC [8]: 0.904 µg·h/mL
- bioavailability [9]: 97%
- Vd [10]: 2.8 L/kg
- IC50 [1]: 0.01 µM
- solubility kinetic [11]: 130 µM (≈ 47.9 µg/mL)
- clearance [12]: 1.42 L/h/kg
- AUC [13]: 0.753 µg·h/mL
- Vd [14]: 1.54 L/kg
- IC50 [15]: 0.08 µM
SMILES: NC(=O)c1cc(-c2ccccc2)cc2c(C3CCS(=O)(=O)CC3)c[nH]c12
- ED50 (Rattus norvegicus [3]): 7.6 µmol/kg
- ED50 (Canis familiaris): 2.9 µmol/kg

- IC50 [1]: 0.126 µM
SMILES: CC(=O)CCc1c[nH]c2c(C(N)=O)cc(-c3ccccc3)cc12

- IC50 [1]: 0.501 µM
SMILES: CN1C(=O)CCC1c1c[nH]c2c(C(N)=O)cc(-c3ccccc3)cc12 (stereo not drawn)

- Papp [5]: 310 nm/s
- IC50 [1]: 0.00794 µM
- solubility kinetic [11]: 41 µM (≈ 20.4 µg/mL)
SMILES: NC(=O)c1cc(-c2ccccc2)cc2c(C3CCN(S(=O)(=O)CCN4CCOCC4)CC3)c[nH]c12

- IC50 [1]: 0.0794 µM
SMILES: NC(=O)c1cc(-c2ccccc2)cc2c([C@@H]3C[C@H]4CC[C@@H](C3)S4(=O)=O)c[nH]c12

- half-life [4]: 2.34 h
- Papp [5]: 330 nm/s
- clearance [6]: 3.07 L/h/kg
- AUC [8]: 1.43 µg·h/mL
- bioavailability [9]: 115%
- Vd [10]: 7.2 L/kg
- solubility kinetic [16]: 39 µM (≈ 15.5 µg/mL)
- IC50 [1]: 0.00794 µM
- IC50 [15]: 0.11 µM
SMILES: CC1(C)CC(c2c[nH]c3c(C(N)=O)cc(-c4ccccc4)cc23)CCS1(=O)=O (stereo not drawn)

- IC50 [1]: 0.0398 µM
SMILES: NC(=O)c1cc(-c2ccccc2)cc2c(C3CCC(=O)N3)c[nH]c12 (stereo not drawn)

- half-life [4]: 1.15 h
- Papp [5]: 250 nm/s
- clearance [6]: 0.96 L/h/kg
- AUC [8]: 1.22 µg·h/mL
- bioavailability [9]: 58%
- Vd [10]: 1 L/kg
- IC50 [15]: 0.19 µM
SMILES: CCS(=O)(=O)N1CCC(c2c[nH]c3c(C(N)=O)cc(-c4ccccc4)cc23)CC1
- inhibition in vivo at 100 µmol/kg (Rattus norvegicus [17]): 30%

- half-life [4]: 2.2 h
- Papp [5]: 280 nm/s
- clearance [6]: 1.41 L/h/kg
- AUC [8]: 1.27 µg·h/mL
- bioavailability [9]: 47.4%
- Vd [10]: 3.7 L/kg
- IC50 [1]: 0.0126 µM
- IC50 [15]: 0.05 to 0.81 µM
SMILES: NC(=O)c1cc(-c2ccc(F)cc2)cc2c(C3CCS(=O)(=O)CC3)c[nH]c12

- IC50 [1]: 0.02 µM
SMILES: CC1(C)CC(c2c[nH]c3c(C(N)=O)cc(-c4ccccc4)cc23)NC1=O (stereo not drawn)

- IC50 [1]: 0.0794 µM
SMILES: NC(=O)c1cc(-c2ccccc2)cc2c(C3CCCC(=O)C3)c[nH]c12 (stereo not drawn)

- IC50 [1]: 0.158 µM
SMILES: NC(=O)c1cc(-c2ccccc2)cc2c(C3CCCS(=O)(=O)C3)c[nH]c12 (stereo not drawn)
